The source made the active and inactive calls. The calls are words filed in the database; no cut-off is given here.

Chain of Cyclin-dependent kinase 5/CDK5 activator 1 (Q00535 whole entry): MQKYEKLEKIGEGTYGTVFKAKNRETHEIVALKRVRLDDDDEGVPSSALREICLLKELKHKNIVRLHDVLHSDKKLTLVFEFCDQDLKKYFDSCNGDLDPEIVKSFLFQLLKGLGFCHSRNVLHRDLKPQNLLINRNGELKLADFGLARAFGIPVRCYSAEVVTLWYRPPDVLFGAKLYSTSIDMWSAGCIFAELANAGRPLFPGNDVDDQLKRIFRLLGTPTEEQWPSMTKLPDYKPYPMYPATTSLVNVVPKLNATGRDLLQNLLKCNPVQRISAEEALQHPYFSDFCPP
Chain of Cyclin-dependent kinase 5/CDK5 activator 1 (Q15078 whole entry, further chain): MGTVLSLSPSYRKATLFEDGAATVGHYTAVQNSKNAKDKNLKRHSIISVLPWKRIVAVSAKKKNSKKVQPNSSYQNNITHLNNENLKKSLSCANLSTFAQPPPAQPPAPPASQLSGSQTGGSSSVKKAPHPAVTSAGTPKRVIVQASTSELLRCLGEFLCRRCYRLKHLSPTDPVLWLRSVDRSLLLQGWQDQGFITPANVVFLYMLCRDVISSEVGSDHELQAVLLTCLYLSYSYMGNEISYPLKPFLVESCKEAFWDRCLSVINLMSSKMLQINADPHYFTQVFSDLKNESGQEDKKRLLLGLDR

In one experiment the test system is INS-1E. In words: Protection against glucose and palmitate-induced toxicity in rat INS-1E cells after 24 hrs. It is filed as functional, cell-based.
Conditions: not given
In short, it runs like this:
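INS-1E cells treated with compound over a concentration range, with or without 0.3 mM BSA-coupled palmitate plus 25 mM glucose for 24 h. Viability/metabolic activity measured as an indirect readout of mitochondrial energy production. At least four wells per point; representative of ≥3 independent studies.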
Regarding `O=C1Cc2c([nH]c3ccc(C(F)(F)F)cc23)-c2ncccc2N1`, the outcome was Active.

Take `O=C1Cc2c([nH]c3ccc(I)cc23)-c2ncccc2N1`: the outcome was Active.

With `O=C1Cc2c([nH]c3ccc(F)cc23)-c2ncccc2N1`, the result was Active.

System in the next experiment: not listed separately
Put plainly: Activation of cyclophilin B gene expression in rat INS-1E cells at 1 uM after 4 hrs relative to control. In kind it is functional, cell-based.
Conditions: not given
In short, it runs like this:
(§1)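 Compound added to INS-1E cells for 4 h or 24 h. Pax4 and cyclophilin B transcripts quantified by qRT-PCR. Reported as fold change versus vehicle-treated control, with the control level set to 1. Mean of triplicates ± SD.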
For the molecule `O=C1Nc2cc(Br)ccc2/C1=C1/Nc2ccccc2/C1=N\O`, the Fold change is 1.04.

For the next experiment, the target named is Glycogen synthase kinase-3 (Homo sapiens, UniProt P49840+P49841). In words: Inhibition of GSK3alpha/beta in pig brain. Also on record: species or system Sus scrofa. Conditions: target entry is the homologue from another species.
In general, IC50 refers to the concentration at which inhibition is half-maximal. Consider `O=C1Cc2c([nH]c3cc(Cl)cc(Cl)c23)-c2ncccc2N1`, for which the IC50 is 800 nM.

For `O=C1Cc2c([nH]c3ccc(C(F)(F)F)cc23)-c2ncccc2N1`, the IC50 amounted to 8 nM.

`Cc1ccc2[nH]c3c(c2c1)CC(=O)Nc1cccnc1-3`: the IC50 turned out to be 130 nM.

Take `O=C1Cc2c([nH]c3ccc(Cl)cc23)-c2ncccc2N1`: the IC50 was 63 nM.

With `O=C1Cc2c([nH]c3ccc(C(F)(F)F)cc23)-c2cnccc2N1`, the IC50 is 13 nM.

As to `Cn1c2c(c3ccccc31)CC(=O)Nc1ccncc1-2`, the half-maximal inhibitory concentration (IC50) worked out at 400 nM.

Turning to `O=C1Cc2c(oc3ccc(Cl)cc23)-c2ccccc2N1`, the IC50 is more than 10000 nM.

With `O=C1Cc2c([nH]c3ccc(I)cc23)-c2ncccc2N1`, the IC50 is 25 nM.

In turn, `COc1ccc2[nH]c3c(c2c1)CC(=O)Nc1ccncc1-3` had an IC50 of 390 nM.

In turn, `O=C1Cc2c([nH]c3ccc(F)cc23)-c2cnccc2N1` displayed an IC50 of 51 nM.

Molecule `O=C1Cc2c(n3c4c(cccc24)CC3)-c2ncccc2N1` had an IC50 of 410 nM.

In turn, `O=C1Cc2c(oc3ccc(Br)cc23)-c2ccccc2N1` registered an IC50 of more than 10000 nM.

Turning to `N#Cc1cc(I)c2[nH]c3c(c2c1)CC(=O)Nc1cccnc1-3`, the IC50 is 120 nM.

For the molecule `CCn1c2c(c3ccccc31)CC(=O)Nc1ccncc1-2`, the IC50 was 800 nM.

Molecule `N#Cc1ccc2c(c1)-c1[nH]c3ccc(C#N)cc3c1CC(=O)N2` had an IC50 of 28 nM.

As for `O=C1Cc2c([nH]c3ccc(F)cc23)-c2ncccc2N1`, the IC50 was 80 nM.

System in another experiment: not listed separately
In words: Activation of Pax4 RNA expression in rat INS-1E cells at 1 uM after 24 hrs relative to control. It is filed as functional, cell-based.
Conditions: not given
In short, it runs like this:
as §1
Molecule `O=C1Nc2cc(Br)ccc2/C1=C1/Nc2ccccc2/C1=N\O` came in with a Fold change of 0.81.

System in a further experiment: not listed separately
Put plainly: Activation of Pax4 RNA expression in rat INS-1E cells at 10 uM after 24 hrs relative to control.
Conditions: not given
In kind it is functional, cell-based. In short, it runs like this:
as §1
As to `O=C1Cc2c([nH]c3ccc(C(F)(F)F)cc23)-c2ncccc2N1`, the Fold change amounted to 0.61.

Regarding `O=C1Cc2c([nH]c3ccc(F)cc23)-c2ncccc2N1`, the Fold change turned out to be 0.45.

A further experiment concerns the target Cyclin-dependent kinase 5/CDK5 activator 1 (Homo sapiens, UniProt Q00535). Put plainly: Inhibition of recombinant CDK5/p25 expressed in Escherichia coli.
Conditions: not given
For `O=C1Cc2c([nH]c3cc(Cl)cc(Cl)c23)-c2ncccc2N1`, the half-inhibitory concentration (IC50) was found to be 100000 nM.

As for `O=C1Cc2c([nH]c3ccc(C(F)(F)F)cc23)-c2ncccc2N1`, the IC50 was 10000 nM.

Turning to `Cc1ccc2[nH]c3c(c2c1)CC(=O)Nc1cccnc1-3`, the IC50 was more than 10000 nM.

For the molecule `O=C1Cc2c([nH]c3ccc(Cl)cc23)-c2ncccc2N1`, the IC50 was more than 10000 nM.

Regarding `O=C1Cc2c([nH]c3ccc(C(F)(F)F)cc23)-c2cnccc2N1`, the IC50 came to 120 nM.

For the molecule `Cn1c2c(c3ccccc31)CC(=O)Nc1ccncc1-2`, the 50% inhibitory concentration (IC50) is more than 10000 nM.

As to `O=C1Cc2c(oc3ccc(Cl)cc23)-c2ccccc2N1`, the IC50 was more than 10000 nM.

As to `O=C1Cc2c([nH]c3ccc(I)cc23)-c2ncccc2N1`, the IC50 was 6000 nM.

With `COc1ccc2[nH]c3c(c2c1)CC(=O)Nc1ccncc1-3`, the IC50 was 400 nM.

For the molecule `O=C1Cc2c([nH]c3ccc(F)cc23)-c2cnccc2N1`, the IC50 stood at 260 nM.

`O=C1Cc2c(n3c4c(cccc24)CC3)-c2ncccc2N1`: the IC50 is more than 10000 nM.

Regarding `O=C1Cc2c(oc3ccc(Br)cc23)-c2ccccc2N1`, the IC50 is more than 10000 nM.

As for `N#Cc1cc(I)c2[nH]c3c(c2c1)CC(=O)Nc1cccnc1-3`, the IC50 is 2000 nM.

Regarding `CCn1c2c(c3ccccc31)CC(=O)Nc1ccncc1-2`, the IC50 was more than 10000 nM.

For `N#Cc1ccc2c(c1)-c1[nH]c3ccc(C#N)cc3c1CC(=O)N2`, the IC50 stood at 730 nM.

As for `O=C1Cc2c([nH]c3ccc(F)cc23)-c2ncccc2N1`, the IC50 stood at 3000 nM.

Another experiment relates to INS-1E. In words: Stimulation of rat INS-1E cell replication assessed as BrdU incorporation. In kind it is functional, cell-based.
Conditions: not given
In outline:
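INS-1E cells exposed to compound at various concentrations for 24 h. Replication measured as BrdU incorporation, given as fold increase versus untreated cells ± SD. At least four wells per point, two independent studies, Student's t test.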
For orientation: Uptake of a labelled nucleoside into DNA is a usual measure of proliferation.
For `O=C1Cc2c([nH]c3ccc(C(F)(F)F)cc23)-c2ncccc2N1`, the Activity entry was “Dose-dependent effect”.

In the case of `O=C1Cc2c([nH]c3ccc(F)cc23)-c2ncccc2N1`, the Activity result is “Dose-dependent effect”.

System in a further experiment: not listed separately
In words: Inhibition of starfish CDK1/cyclin B. Also on record: species or system Asteroidea.
Conditions: not given
In outline:
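Kinase inhibition assays at 15 µM final ATP, run in triplicate.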
`O=C1Cc2c([nH]c3cc(Cl)cc(Cl)c23)-c2ncccc2N1` gave an IC50 of more than 30000 nM.

Consider `O=C1Cc2c([nH]c3ccc(C(F)(F)F)cc23)-c2ncccc2N1`, for which half-maximal inhibition (IC50) was put at 1650 nM.

`Cc1ccc2[nH]c3c(c2c1)CC(=O)Nc1cccnc1-3` yielded an IC50 of 8000 nM.

For `O=C1Cc2c([nH]c3ccc(Cl)cc23)-c2ncccc2N1`, the IC50 was more than 10000 nM.

With `O=C1Cc2c([nH]c3ccc(C(F)(F)F)cc23)-c2cnccc2N1`, the 50% inhibitory concentration (IC50) is 190 nM.

`Cn1c2c(c3ccccc31)CC(=O)Nc1ccncc1-2` gave an IC50 of 8000 nM.

`O=C1Cc2c(oc3ccc(Cl)cc23)-c2ccccc2N1` registered a half-inhibitory concentration (IC50) of more than 10000 nM.

On to `O=C1Cc2c([nH]c3ccc(I)cc23)-c2ncccc2N1`, for which the midpoint of inhibition, the IC50, lay at 1000 nM.

In turn, `COc1ccc2[nH]c3c(c2c1)CC(=O)Nc1ccncc1-3` came in with a half-maximal inhibitory concentration (IC50) of 200 nM.

As for `O=C1Cc2c([nH]c3ccc(F)cc23)-c2cnccc2N1`, half-maximal inhibition (IC50) was put at 1200 nM.

`O=C1Cc2c(n3c4c(cccc24)CC3)-c2ncccc2N1`: the IC50 is more than 10000 nM.

On to `O=C1Cc2c(oc3ccc(Br)cc23)-c2ccccc2N1`, for which the IC50 was more than 10000 nM.

`N#Cc1cc(I)c2[nH]c3c(c2c1)CC(=O)Nc1cccnc1-3` gave an IC50 of 410 nM.

In the case of `CCn1c2c(c3ccccc31)CC(=O)Nc1ccncc1-2`, the midpoint of inhibition, the IC50, lay at 3800 nM.

On to `N#Cc1ccc2c(c1)-c1[nH]c3ccc(C#N)cc3c1CC(=O)N2`, for which the midpoint of inhibition, the IC50, lay at 120 nM.

`O=C1Cc2c([nH]c3ccc(F)cc23)-c2ncccc2N1` gave a 50% inhibitory concentration (IC50) of 4500 nM.

System in the next experiment: not listed separately
In words: Activation of Pax4 RNA expression in rat INS-1E cells at 1 uM after 4 hrs relative to control. In kind it is functional, cell-based.
Conditions: not given
In short, it runs like this:
as §1
The molecule `O=C1Nc2cc(Br)ccc2/C1=C1/Nc2ccccc2/C1=N\O` had a Fold change of 1.02.

System in a further experiment: not listed separately
Put plainly: Activation of cyclophilin B gene expression in rat INS-1E cells at 10 uM after 4 hrs relative to control. In kind it is functional, cell-based.
Conditions: not given
In outline:
as §1
In turn, `O=C1Cc2c([nH]c3ccc(C(F)(F)F)cc23)-c2ncccc2N1` gave a Fold change of 1.2.

`O=C1Cc2c([nH]c3ccc(F)cc23)-c2ncccc2N1` showed a Fold change of 1.14.

System in a further experiment: not listed separately
Put plainly: Activation of Pax4 RNA expression in rat INS-1E cells at 10 uM after 4 hrs relative to control. In kind it is functional, cell-based.
Conditions: not given
In outline: as §1
In the case of `O=C1Cc2c([nH]c3ccc(C(F)(F)F)cc23)-c2ncccc2N1`, the Fold change was determined as 0.72.

In turn, `O=C1Cc2c([nH]c3ccc(F)cc23)-c2ncccc2N1` registered a Fold change of 0.97.

The subject of another experiment is INS-1E. Put plainly: Inhibition of glucose and palmitate-induced apoptosis in rat INS-1E cells by caspase activity assay. It is filed as functional, cell-based.
Conditions: not given
In short, it runs like this: (§2)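 INS-1E cells preincubated 1 h with compound (µM), then exposed to toxic high glucose/palmitate for 24 h. Apoptosis read as cytosolic DNA fragments or caspase activity, as fold change versus untreated control ± SD. At least four wells per point; Student's t test against glucose/palmitate alone.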
Turning to `O=C1Cc2c([nH]c3ccc(C(F)(F)F)cc23)-c2ncccc2N1`, the outcome was Active.

For `O=C1Cc2c([nH]c3ccc(F)cc23)-c2ncccc2N1`, the result was Active.

The next experiment has as its system INS-1E. Put plainly: Inhibition of glucose and palmitate-induced apoptosis in rat INS-1E cells by DNA fragmentation assay. It is filed as functional, cell-based.
Conditions: not given
In outline:
as §2
For the molecule `O=C1Cc2c([nH]c3ccc(C(F)(F)F)cc23)-c2ncccc2N1`, the result was Active.

Turning to `O=C1Cc2c([nH]c3ccc(F)cc23)-c2ncccc2N1`, the result was Active.

System in the next experiment: not listed separately
In words: Activation of cyclophilin B gene expression in rat INS-1E cells at 10 uM after 24 hrs relative to control. It is filed as functional, cell-based.
Conditions: not given
In outline:
as §1
As for `O=C1Cc2c([nH]c3ccc(C(F)(F)F)cc23)-c2ncccc2N1`, the Fold change turned out to be 1.3.

Take `O=C1Cc2c([nH]c3ccc(F)cc23)-c2ncccc2N1`: the Fold change is 0.97.

Another experiment concerns SH-SY5Y. In words: Inhibition of GSK3 in human SHSY5Y cells assessed as beta-casein phosphorylation level in presence of MG132. Particulars: in the assay text read “beta-catenin” for “beta-casein”. In kind it is cell-based. In outline:
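Nearly confluent SH-SY5Y cells in DMEM with 10% FCS were co-treated with compound across a concentration range plus 2 µM MG132, DMSO ≤1% final. Phospho-β-catenin (Ser33/Ser37/Thr41) measured by ELISA and expressed as % of cells given MG132 alone (100%).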
For `O=C1Cc2c([nH]c3ccc(C(F)(F)F)cc23)-c2ncccc2N1`, the Activity entry is “Dose-dependent effect”.

System in a further experiment: not listed separately
In words: Activation of cyclophilin B gene expression in rat INS-1E cells at 1 uM after 24 hrs relative to control.
Conditions: not given
It is filed as functional, cell-based. In short, it runs like this: as §1
On to `O=C1Nc2cc(Br)ccc2/C1=C1/Nc2ccccc2/C1=N\O`, for which the Fold change worked out at 1.2.

The values are drawn from ChEMBL document CHEMBL1144697, “9-cyano-1-azapaullone (cazpaullone), a glycogen synthase kinase-3 (GSK-3) inhibitor activating pancreatic beta cell protection and replication” (J Med Chem, 2008).
